Source: PubChem BioAssay (several laboratories)
Dynein transport = blocks dynein driven cargo transport along microtubules; 3617.4 mouse cells, GR-EGFP nuclear translocation imaging; test concentration mostly 20 µM; stimulated with dexamethasone, 1 µM; stronger effect = lower value; z-score, hits read low; actives 0.47% (n = 220,000);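 active means plate z-score of nuclear minus cytoplasmic receptor signal below a set negative limit, without overly bright fluorescence or cell loss, cut at about -3.5 in these data, passing the limit was not always enough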;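 further: z-score of nuclear minus cytoplasmic ring GR-EGFP intensity difference per well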
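Schedule: 48 h induction, then 1 h compound, then 30 min agonist, 37 °C. Buffer or medium: tetracycline-free induction medium containing charcoal-stripped FBS. Reagent: 1.0 µM final dexamethasone stimulus. Evaluation: nuclear versus cytoplasmic GR-EGFP signal, averaged per well. Signal: high-content fluorescence imaging after fixation.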
KCC2 mod = KCC2 (human) Cl- transport modulation | Q9H2X9 | KCC2 cells, thallium flux FluoZin-2 fluorescence | B-score of Tl+ flux slope (higher = more flux/activation; lower = inhibition) at 10 µM | actives 2.2% (n = 190,000) | AID 1456;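 active means thallium flux slope and its plate-corrected score both differing from the plate sample mean at a set confidence after two filtering rounds, in either direction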;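 further: slope of fluorescence scaled to starting intensity during 10 to 20 s after thallium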
Target sequence (Q9H2X9 whole entry, looked up): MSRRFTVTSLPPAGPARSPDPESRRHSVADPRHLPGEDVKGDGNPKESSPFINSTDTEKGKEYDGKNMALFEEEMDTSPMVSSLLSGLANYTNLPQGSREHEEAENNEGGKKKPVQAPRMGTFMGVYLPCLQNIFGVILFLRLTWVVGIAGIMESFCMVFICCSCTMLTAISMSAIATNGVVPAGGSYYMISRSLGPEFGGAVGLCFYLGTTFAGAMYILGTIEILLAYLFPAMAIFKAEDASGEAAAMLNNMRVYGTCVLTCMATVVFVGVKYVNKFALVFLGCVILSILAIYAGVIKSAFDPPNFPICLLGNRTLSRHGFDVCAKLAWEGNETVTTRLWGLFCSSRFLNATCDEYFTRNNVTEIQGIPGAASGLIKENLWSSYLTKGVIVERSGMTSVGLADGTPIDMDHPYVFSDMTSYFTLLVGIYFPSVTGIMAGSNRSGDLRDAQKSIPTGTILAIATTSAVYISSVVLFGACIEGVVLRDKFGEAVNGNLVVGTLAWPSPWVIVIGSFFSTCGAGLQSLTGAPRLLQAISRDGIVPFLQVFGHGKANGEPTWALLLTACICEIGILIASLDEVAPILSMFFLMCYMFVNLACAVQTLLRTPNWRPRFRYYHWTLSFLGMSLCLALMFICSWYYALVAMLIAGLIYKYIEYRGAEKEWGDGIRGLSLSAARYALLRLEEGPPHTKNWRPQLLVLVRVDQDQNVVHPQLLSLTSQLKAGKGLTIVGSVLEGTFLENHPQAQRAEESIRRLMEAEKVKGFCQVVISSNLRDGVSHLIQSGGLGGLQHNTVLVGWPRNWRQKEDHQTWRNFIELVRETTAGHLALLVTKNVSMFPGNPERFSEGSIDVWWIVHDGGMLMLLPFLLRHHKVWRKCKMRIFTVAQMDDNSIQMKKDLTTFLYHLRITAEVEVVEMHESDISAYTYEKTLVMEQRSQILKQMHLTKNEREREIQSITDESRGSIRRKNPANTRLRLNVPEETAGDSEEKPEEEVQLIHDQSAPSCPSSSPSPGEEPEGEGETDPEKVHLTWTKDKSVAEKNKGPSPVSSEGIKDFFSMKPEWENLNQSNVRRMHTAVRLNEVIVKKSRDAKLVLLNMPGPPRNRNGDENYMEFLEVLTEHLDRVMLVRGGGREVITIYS
DTT redox prof = compounds producing H2O2 with reducing agent – biochemical, NIH compound library profiling, artefact control for MLSCN library redox annotation, primary screen; activation, % at 10 µM; AID 878; DTT-dependent redox cycling H2O2, phenol red/HRP absorbance; 100% = 100 µM peroxide control, 0% = buffer; actives 0.03% (n = 200,000);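 active means activation of at least 50% relative to the plate's high and low controls in the primary single-dose screen; inactive means activation below 50%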;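 further: compound incubated with DTT at 0.8 mM final as the reducing agent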
ROMK mod = modulators of human ROMK potassium channel | P48048 | Tet-inducible ROMK, thallium flux fluorescence; actives lie on both sides | B-score at 10 µM | actives 2% (n = 130,000) | AID 1918;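 active means signal ratio slope over the read window, or its plate-corrected B-score, at least 3 SD from the plate mean, either direction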;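 further: B-score of the F/F0 ratio slope over 7 to 12 s after thallium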
Autophagy mod = modulators of autophagy | actives 0.98% (n = 190,000) | MEF GFP-LC3 puncta imaging; test concentration mostly 10 µM | AID 463193 | calls only at 10 µM (by protocol);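 active means percentage of spot-positive cells more than 3 SD above its plate mean, without a fluorescence outlier flag or 80% toxicity; inconclusive means no clear call, values can overlap the other calls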
KCC2 sec1 = confirmation of human KCC2 transport modulators | HEK293-KCC2, thallium flux, FluoZin2 fluorescence; stronger effect = higher value | actives 15% (n = 3,700) | shares compounds with KCC2 mod | normalised thallium flux (F/F0 slope) at 10 µM;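 active means thallium flux slope above the same plate's solvent-only control mean plus 3 SD; inconclusive means the two replicate wells disagree; inactive means no significant difference from solvent-only control wells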
KCC2 bumet counter = bumetanide-insensitive thallium flux in KCC2 cells with ouabain, counter-screen; normalized thallium flux at 10 µM; AID 1714; actives 49% (n = 3,700); shares compounds with KCC2 mod; HEK293-KCC2 + bumetanide/ouabain, thallium flux FluoZin2; stronger effect = higher value;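 active means thallium entry rate above the same plate's blocked-transporter control wells by more than 3 SD; inconclusive means the two repeat wells disagree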;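 further: raw slope of fluorescence over initial fluorescence between 10 and 20 s after thallium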
KCC2 secondary2 = confirmation of human KCC2 transport modulators; shares compounds with KCC2 mod; HEK293-KCC2, thallium flux FluoZin2 fluorescence; actives lie on both sides; F/F0 rise rate, 10–20 s post-thallium; normalized thallium flux at 10 µM; actives 23% (n = 3,700); AID 1715;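 active means thallium flux slope more than 3 SD above or below the plate's solvent-only control mean, mostly below; inconclusive means the two repeat wells disagreed; inactive means no significant shift from solvent-only controls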
HEK293 Tl flux = counter-screen for KCC2 modulators: effect in parental HEK293 cells | shares compounds with KCC2 mod | thallium flux FluoZin2, ouabain; baseline-ratio fluorescence slope, 10–20 s after thallium | thallium flux rate (normalised fluorescence) at 10 µM | actives 46% (n = 3,700);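 active means thallium flux rate significantly above the same plate's solvent-only control wells, beyond their mean plus 3 SD; inconclusive means the two replicate wells gave conflicting results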
KCC2 ouabain = KCC2 (human) modulation, ouabain retest. shares compounds with KCC2 mod. HEK293-KCC2, thallium flux FluoZin2 fluorescence; bidirectional: low = inhibitor, high = activator. raw Tl+ flux slope (below DMSO = inhibition, above = activation) at 10 µM. actives 48% (n = 3,700). AID 1717;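 active means thallium flux slope beyond 3 SD from same-plate DMSO control mean in most replicates, usually higher, sometimes lower; inconclusive means repeat tests gave conflicting results; inactive means no significant difference from controls in most replicates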;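 further: slope of initial-normalized fluorescence between seconds 10 and 20 after thallium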
HEK counter2 = parental HEK flux effect, counter-screen 2. shares compounds with KCC2 mod. HEK293 parental, thallium flux FluoZin-2 fluorescence slope. thallium flux slope at 10 µM. actives 33% (n = 3,700);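 active means thallium flux slope above the same plate's solvent-control mean plus 3 SD in both duplicate wells; inconclusive means duplicate wells that disagreed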;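 further: run without ouabain in cells lacking the KCC2 cotransporter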
Large screens that a line does not name were inactive (follow-up assays come after a bar, where shown). An excerpt weighted towards active compounds, which were near 4.1% of everything screened.

CCOCCCNC(=O)/C(C#N)=C/c1cc(Br)c(O)c(Br)c1	KCC2 mod -4 (no result: DTT redox prof, ROMK mod, Autophagy mod) | KCC2 sec1 inactive | KCC2 bumet counter inactive | KCC2 secondary2 inactive | HEK293 Tl flux inactive | KCC2 ouabain inactive | HEK counter2 inactive
COc1ccccc1NC(=O)c1oc2ccc(C)cc2c1C	KCC2 mod -4.74 (no result: ROMK mod) | KCC2 sec1 inactive | KCC2 bumet counter inactive | KCC2 secondary2 inactive | HEK293 Tl flux inactive | KCC2 ouabain inactive | HEK counter2 inactive
CC1=CC(=O)C(C(C)C)=C/C1=N/OC(=O)c1cccc([N+](=O)[O-])c1	none
O=C(NCCc1ccccc1)c1nc2nc(-c3cccs3)cc(C(F)(F)F)n2n1	KCC2 mod -2.53 | KCC2 sec1 inactive | KCC2 bumet counter inactive | KCC2 secondary2 inactive | HEK293 Tl flux inactive | KCC2 ouabain inactive | HEK counter2 inactive
Cc1c(NC(=O)CN2c3cccc4cccc(c34)S2(=O)=O)c(=O)n(-c2ccccc2)n1C	none (no result: ROMK mod)
c1ccc2sc(N3CCOCC3)nc2c1	none (no result: ROMK mod)
CCn1c(SCC(=O)NNC(=O)c2ccc(OC)cc2)nnc1-c1ccco1	none
COc1ccc(CCN2C(=O)NC(NS(=O)(=O)c3ccc(N)cc3)(C(F)(F)F)C2=O)cc1OC (stereo unspecified)	none
C=CCSc1ncnc2sc(C)c(C)c12	KCC2 mod 4.8 (no result: DTT redox prof, ROMK mod) | KCC2 sec1 inactive | KCC2 bumet counter 0.023 | KCC2 secondary2 inactive | HEK293 Tl flux 0.013 | KCC2 ouabain inactive | HEK counter2 0.013
O=C(NCCCCc1ccccc1)C1CC(c2cccc(F)c2)=NO1 (stereo unspecified)	KCC2 mod -2.72 (no result: DTT redox prof, ROMK mod, Autophagy mod) | KCC2 sec1 inactive | KCC2 bumet counter inactive | KCC2 secondary2 0.0251 | HEK293 Tl flux inactive | KCC2 ouabain inactive | HEK counter2 inactive
CC1(C)CC2CC(C)(CN2C(=O)COC(=O)CNC(=O)c2ccc(Cl)c(Cl)c2)C1 (stereo unspecified)	none
CCn1c(SCC(=O)N(Cc2ccccc2)C2CCS(=O)(=O)C2)nc2ccccc2c1=O (stereo unspecified)	none (no result: KCC2 mod, ROMK mod) | KCC2 sec1 inactive | KCC2 bumet counter 0.0118 | KCC2 secondary2 inactive | HEK293 Tl flux 0.0112 | KCC2 ouabain inconclusive | HEK counter2 0.0126
O=C(/C=C/c1cccs1)Nc1nc(-c2ccccc2)cs1	none (no result: KCC2 mod, ROMK mod)
COc1ccc(/C=C(/C#N)C(=O)Nc2cc(C)ccc2C)cc1C(=O)O	none
CCOc1ccc(/C=N/n2cc(-c3ccccc3)[nH]c2=S)cc1	KCC2 mod 27.7 | KCC2 sec1 inconclusive | KCC2 bumet counter 0.0569 | KCC2 secondary2 inactive | HEK293 Tl flux 0.0265 | KCC2 ouabain 0.0533 | HEK counter2 0.0123
O=C(Nc1cccc2ccccc12)c1cc2c(cc1Br)OCO2	none (no result: DTT redox prof, ROMK mod, Autophagy mod)
COc1ccc(-c2noc(=O)n2CC(=O)N2CCC(Cc3ccccc3)CC2)cc1	KCC2 mod -4.7 | KCC2 sec1 inactive | KCC2 bumet counter 0.0033 | KCC2 secondary2 0.023 | HEK293 Tl flux 0.0052 | KCC2 ouabain 0.013 | HEK counter2 0.0075
O=C(NC1CCS(=O)(=O)C1)c1cccc(S(=O)(=O)N2CCCC2)c1 (stereo unspecified)	none
CCCC(=O)Nc1ccccc1Sc1ncnc2scc(-c3ccccc3)c12	none
Cc1ccc(C2=Nc3cccnc3C(c3ccccc3)=NN2)cc1	none
CN(C(=O)COc1ncnc2sccc12)c1ccccc1	none
O=[N+]([O-])c1ccc(-n2nnnc2-c2ccccc2)cc1	none
Cc1ccc(S(=O)(=O)NCC(=O)OCN2C(=O)c3ccccc3C2=O)cc1	none | KCC2 sec1 inactive | KCC2 bumet counter inactive | KCC2 secondary2 inactive | HEK293 Tl flux inactive | KCC2 ouabain inactive | HEK counter2 inactive
Cc1[nH][nH]c(=O)c1C(c1ccc([N+](=O)[O-])cc1)c1c(C)[nH][nH]c1=O	none (no result: DTT redox prof, ROMK mod, Autophagy mod)
COc1cc(CNCc2c[nH]c3ccccc23)cc(OC)c1	none
O=C(NC(=S)Nc1ccc2c(c1)OCCO2)c1ccco1	KCC2 mod 99.9 (no result: DTT redox prof, ROMK mod, Autophagy mod) | KCC2 sec1 0.0228 | KCC2 bumet counter 0.0995 | KCC2 secondary2 inactive | HEK293 Tl flux 0.0834 | KCC2 ouabain 0.0702 | HEK counter2 0.0425
O=C(/C=C/c1cccs1)Nc1scc(-c2ccccc2)c1C(=O)O	KCC2 mod -4.2 | KCC2 sec1 inactive | KCC2 bumet counter inconclusive | KCC2 secondary2 0.021 | HEK293 Tl flux inactive | KCC2 ouabain 0.014 | HEK counter2 inactive
O=C(c1ccc2c(=O)n(-c3ccccc3)c(=S)[nH]c2c1)N1CCCCC1	none
O=C(NC(Cc1ccccc1)C(=O)OCC(=O)N1CCc2ccccc21)c1ccco1 (stereo unspecified)	KCC2 mod -3.7 (no result: ROMK mod) | KCC2 sec1 inactive | KCC2 bumet counter inactive | KCC2 secondary2 0.022 | HEK293 Tl flux inactive | KCC2 ouabain inactive | HEK counter2 inactive
O=C(NC(=S)Nc1ccc2oc(=O)ccc2c1)c1ccco1	KCC2 mod 22.1 (no result: DTT redox prof, ROMK mod, Autophagy mod) | KCC2 sec1 inactive | KCC2 bumet counter 0.0493 | KCC2 secondary2 0.0441 | HEK293 Tl flux 0.0297 | KCC2 ouabain 0.0463 | HEK counter2 0.029
O=C(Cc1ccccc1)NC(=S)Nc1cc(C(F)(F)F)ccc1Cl	none (no result: ROMK mod)
Fc1c(F)c(F)c(/C=N/NC(=S)Nc2cccnc2)c(F)c1F	KCC2 mod 19 | KCC2 sec1 inactive | KCC2 bumet counter 0.03 | KCC2 secondary2 inactive | HEK293 Tl flux 0.015 | KCC2 ouabain inconclusive | HEK counter2 inconclusive
N#Cc1nc(-c2ccccc2)oc1NCCCn1ccnc1	none
COc1ccc2nc(SCC(=O)Nc3ccc(S(=O)(=O)N4CCCC4)cc3)c(C#N)cc2c1	none (no result: ROMK mod)
c1coc(CNc2c3c(nc4ncnn24)CCCC3)c1	KCC2 mod 5 (no result: ROMK mod) | KCC2 sec1 inactive | KCC2 bumet counter inactive | KCC2 secondary2 inactive | HEK293 Tl flux inactive | KCC2 ouabain inactive | HEK counter2 inactive
CCOC(=O)c1sc(-c2ccc(Cl)cc2)nc1O	KCC2 mod 15 (no result: DTT redox prof, ROMK mod, Autophagy mod) | KCC2 sec1 inactive | KCC2 bumet counter 0.022 | KCC2 secondary2 inactive | HEK293 Tl flux 0.011 | KCC2 ouabain inactive | HEK counter2 inconclusive
O=[N+]([O-])c1ccccc1OCCCNCc1ccccc1	none
